Results on 18 molecules are retold here after ChEMBL document CHEMBL3792357, “4,6-Diphenylpyridines as Promising Novel Anti-Influenza Agents Targeting the PA-PB1 Protein-Protein Interaction: Structure-Activity Relationships Exploration with the Aid of Molecular Modeling” (J Med Chem, 2016).

In one series the test system is Influenza A virus. The series is described as follows: Antiviral activity against Influenza A virus PR/8/34 infected in MDCK cells assessed as inhibition of plaque formation treated for 1 hr measured after 2 days by toluidine blue staining-based assay. It counts as functional, organism-based. To be noted: A/Puerto Rico/8/1934(H1N1). The essentials: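 MDCK confluent monolayers infected with PR8 (H1N1) at 40 PFU/well in DMEM with 1 µg/ml TPCK-trypsin, 0.14% BSA and compound, 1 h at 37 °C. Overlay of the same medium plus 1.2% Avicel and compound. After 2 days, fixed in 4% formaldehyde, stained with 0.1% toluidine blue and plaques counted. EC50 = 50% plaque inhibition. Ribavirin and oseltamivir as references. Mean ± SD, ≥3 independent experiments in duplicate.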

In series [1] the target is PA/PB1 (Influenza A virus (A/Puerto Rico/8/1934(H1N1)), UniProt P03431+P03433). Description: Inhibition of Influenza A virus PR/8/34 6His-tagged PA (239 to 716 residues) interaction with GST-tagged PB1 (1 to 25 residues) expressed in Escherichia coli compound treated in PBS buffer measured after overnight incubation by ELISA. The essentials:
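Plates coated with 400 ng E. coli-expressed 6His-PA(239–716) for 3 h at 37 °C, then blocked with 2% BSA/PBS for 1 h. Then 200 ng GST-PB1(1–25) (GST as control) with compound or DMSO in PBS, overnight at room temperature. Detection with HRP anti-GST mAb and TMB, OD 450 nm. DMSO = 100% interaction; PB1(1–15)-Tat as reference. Mean ± SD, ≥3 experiments in duplicate.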

Series [2] in a line: Cytotoxicity against MDCK cells assessed as decrease in cell viability after 48 hrs by MTT assay. It is filed as cell-based, Canis lupus familiaris. Conditions: dog. An outline of the steps: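 MDCK cells at 5x10³/well exposed to 2-fold serial dilutions from 250 µM for 48 h. MTT (5 mg/mL) for 4 h at 37 °C, solubilisation 3 h, A620. DMSO wells = 100% viable; CC50 = concentration giving 50% viability loss. Mean ± SD, ≥3 independent experiments in duplicate.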

Series [3] is described as follows: Cytotoxicity against HEK293T cells assessed as decrease in cell viability after 24 hrs by MTT assay. It counts as cell-based, HEK-293T. To be noted: human. An outline of the steps: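 HEK 293T cells at 2x10⁴/well exposed to 2-fold serial dilutions from 250 µM for 24 h. MTT (5 mg/mL) for 4 h at 37 °C, solubilisation 3 h, absorbance at 620 nm. DMSO wells set as 100% viability; CC50 = 50% viability decrease. Mean ± SD, ≥3 independent experiments in duplicate.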

A short description of series [4]: Selectivity index, ratio of CC50 for MDCK cells to EC50 for Influenza A virus PR/8/34 infected in MDCK cells. It counts as toxicity, cell-based. To be noted: dog, read-out: Ratio CC50/EC50.
The target of series [5] is PA/PB1 (Influenza A virus (A/Puerto Rico/8/1934(H1N1)), UniProt P03431+P03433). Description: Inhibition of Influenza A virus PR/8/34 6His-tagged PA (239 to 716 residues) interaction with GST-tagged PB1 (1 to 25 residues) expressed in Escherichia coli compound treated in DMEM serum-free medium measured after overnight incubation by ELISA. The essentials:
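Same coated 6His-PA(239–716)/GST-PB1(1–25) ELISA (400 ng PA, 200 ng PB1 peptide; overnight room temperature; HRP anti-GST/TMB, OD 450), but GST-PB1 and compounds or DMSO are dissolved in serum-free DMEM instead of PBS. DMSO = 100% interaction; PB1(1–15)-Tat as positive control. IC50 from mean ± SD, ≥2 experiments in duplicate.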

Series [6] can be described thus: Inhibition of Influenza A virus RdRp transfected in HEK293T cells at 24 hrs by dual luciferase reporter gene-based minireplicon assay. It counts as cell-based. To be noted: HEK-293T. An outline of the steps: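 HEK 293T seeded at 2x10⁵/well; 24 h later calcium-phosphate transfected with PB1, PB2, PA and NP plasmids (100 ng/well each), pPolI-Flu-ffLuc (50 ng/well) and pRL-SV40 normaliser (50 ng/well) with compound or DMSO. Medium with compound replaced at 4 h; firefly/Renilla luciferase read at 24 h. Ribavirin reference. Mean ± SD, ≥2 experiments in duplicate.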

A short description of series [7]: Ratio of IC50 for Influenza A virus PR/8/34 6His-tagged PA (239 to 716 residues) interaction with GST-tagged PB1 (1 to 25 residues) to EC50 for Influenza A virus PR/8/34 infected in MDCK cells.

On to `Cc1cccc(NC(=O)CSc2nccc(-c3ccccc3)c2C#N)c1`, for which the EC50 with Influenza A virus was greater than 10 µM. Moreover, the half-maximal inhibitory concentration (IC50) in series [1] is greater than 200 µM. Besides, the CC50 at 48 h in series [2] was 41.5 µM. Besides, the CC50 at 24 h in series [3] was determined as 180 µM.
`CSCC[C@H](N)C(=O)N[C@@H](CC(=O)O)C(=O)N[C@H](C(=O)N[C@@H](CC(N)=O)C(=O)N1CCC[C@H]1C(=O)N[C@H](C(=O)N[C@@H](CC(C)C)C(=O)N[C@@H](CC(C)C)C(=O)N[C@@H](Cc1ccccc1)C(=O)N[C@@H](CC(C)C)C(=O)N[C@@H](CCCCN)C(=O)N[C@H](C(=O)N1CCC[C@H]1C(=O)N[C@@H](C)C(=O)N[C@@H](CCC(N)=O)C(=O)O)C(C)C)[C@@H](C)O)C(C)C`: the EC50 in the series on Influenza A virus stood at 49.7 µM. Moreover, the selectivity ratio in series [4] is greater than 5. Further, the IC50 in series [1] was determined as 35.9 µM; in series [5] it was 31.7 µM. Moreover, the CC50 at 48 h in series [2] was greater than 250 µM. Further, the CC50 at 24 h in series [3] was greater than 250 µM.
As for `CCOC(=O)C1=C[C@@H](OC(CC)CC)[C@H](NC(C)=O)[C@@H](N)C1` [OSELTAMIVIR], the EC50 in the series on Influenza A virus was found to be 0.015 µM. The selectivity ratio in series [4] is greater than 16000. In series [2], the CC50 at 48 h was greater than 250 µM. Also, the CC50 at 24 h in series [3] is greater than 250 µM.
As to `Cc1cccc(NC(=O)CNc2nc(-c3ccccc3)cc(-c3ccccc3)c2C#N)c1`, the results for the EC50 (in the series with Influenza A virus; in series [6]) were 28.6 µM and 46.3 µM, respectively. Further, the selectivity ratio in series [4] was greater than 8.7. Further, the IC50 in series [1] and in series [5] was greater than 200 µM in each case. The cytotoxic concentration (CC50) at 48 h in series [2] was greater than 250 µM. Besides, in series [3], the CC50 at 24 h was greater than 250 µM.
`N#Cc1c(-c2ccccc2)cc(-c2ccccc2)nc1SCC(=O)N1CCOCC1`: the EC50 in the series with Influenza A virus is 100 µM. The selectivity ratio in series [4] is greater than 2.5. The molecule further yielded an IC50 in series [1] of 177 µM. For the same molecule, the CC50 at 48 h in series [2] is greater than 250 µM. For the same molecule, the CC50 at 24 h in series [3] was 184 µM.
`Cc1cccc(NC(=O)CCc2nc(-c3ccccc3)cc(-c3ccccc3)c2C#N)c1`: the EC50 with Influenza A virus is greater than 100 µM. The molecule further registered an IC50 in series [1] greater than 200 µM. For the same molecule, in series [2], the CC50 at 48 h was greater than 250 µM. In addition, in series [3], the CC50 at 24 h was 140 µM.
`NC(=O)c1ncn([C@@H]2O[C@H](CO)[C@@H](O)[C@H]2O)n1` [RIBAVIRIN]: the EC50 in the series with Influenza A virus was found to be 12.8 µM; in series [6] it was 23.8 µM. Also, in series [4], the selectivity ratio is greater than 19.5. For the same molecule, in series [2], the half-maximal cytotoxic concentration (CC50) at 48 h is greater than 250 µM. For the same molecule, in series [3], the CC50 at 24 h is greater than 250 µM.
As for `CSc1nc(-c2ccccc2)cc(-c2ccccc2)c1C#N`, the EC50 in the series with Influenza A virus was greater than 50 µM. This molecule also gave an IC50 in series [1] of 195 µM. The half-maximal cytotoxic concentration (CC50) at 48 h in series [2] was 125 µM. Further, the CC50 at 24 h in series [3] worked out at 144 µM.
With `Cc1cccc(NC(=O)COc2nc(-c3ccccc3)cc(-c3ccccc3)c2C#N)c1`, the EC50 with Influenza A virus stood at 93.9 µM. The selectivity ratio in series [4] is greater than 2.7. Also, the IC50 in series [1] is greater than 200 µM. Further, in series [2], the half-maximal cytotoxic concentration (CC50) at 48 h is greater than 250 µM. Also, in series [3], the cytotoxic concentration (CC50) at 24 h is greater than 250 µM.
Turning to `Cc1cccc(NC(=O)CSc2cc(-c3ccccc3)cc(-c3ccccc3)n2)c1`, the EC50 in the series on Influenza A virus is 7.3 µM; in series [6], 30.8 µM. In addition, in series [4], the selectivity ratio worked out at 20.5. Besides, the figures for the IC50 in series [1] and in series [5] were 52.6 µM and 40.5 µM, respectively. Also, in series [2], the CC50 at 48 h was 150 µM. Also, in series [3], the CC50 at 24 h is greater than 250 µM.
In the case of `Cc1cccc(NC(=O)CSc2nc(-c3ccccc3)cc(-c3ccccc3)n2)c1`, the concentration giving a half-maximal response (EC50) in the series with Influenza A virus was determined as 3.5 µM. In series [4], the selectivity ratio amounted to 2.9. Moreover, the IC50 amounted to 165 µM in series [1] and 113 µM in series [5]. In series [2], the CC50 at 48 h is 10.1 µM. In series [7], the “Ratio IC50/EC50” value is 47. Also, the CC50 at 24 h in series [3] is 22.3 µM.
As for `Cc1cccc(NC(=O)CCSc2nc(-c3ccccc3)cc(-c3ccccc3)c2C#N)c1`, in the series with Influenza A virus, the EC50 was greater than 10 µM. In series [1], this molecule showed a 50% inhibitory concentration (IC50) of 122 µM. In series [2], the CC50 at 48 h is 13.9 µM. Besides, the 50% cytotoxic concentration (CC50) at 24 h in series [3] was 150 µM.
As for `Cc1cccc(NC(=O)/C=C/c2nc(-c3ccccc3)cc(-c3ccccc3)c2C#N)c1`, the EC50 in the series on Influenza A virus was found to be 70.7 µM. The selectivity ratio in series [4] was greater than 3.5. Further, in series [1], the IC50 was 190 µM. In addition, in series [2], the CC50 at 48 h is greater than 250 µM. In addition, the CC50 at 24 h in series [3] is greater than 250 µM.
As for `Cc1cccc(NC(=O)CSc2nc(-c3ccc(C(F)(F)F)cc3)cc(-c3ccc(C(F)(F)F)cc3)n2)c1`, the results for the EC50 (with Influenza A virus; in series [6]) were 26.5 µM and 22 µM, respectively. Further, the selectivity ratio in series [4] is greater than 9.4. Also, the IC50 is greater than 200 µM in series [1] and 64.5 µM in series [5]. In addition, the CC50 at 48 h in series [2] was greater than 250 µM. For the same molecule, in series [3], the CC50 at 24 h is greater than 250 µM.
For the molecule `Cc1cccc(NC(=O)CSc2nc(-c3ccccc3)ccc2C#N)c1`, the EC50 in the series on Influenza A virus is greater than 10 µM. The molecule further yielded a concentration for half-maximal inhibition (IC50) in series [1] greater than 200 µM. Moreover, the CC50 at 48 h in series [2] came to 7.1 µM. Besides, the 50% cytotoxic concentration (CC50) at 24 h in series [3] is 32 µM.
With `Cc1cccc(NC(=O)CCCSc2nc(-c3ccccc3)cc(-c3ccccc3)c2C#N)c1`, the EC50 in the series on Influenza A virus came out at 8.2 µM. Moreover, the selectivity ratio in series [4] was 5.1. Moreover, the IC50 in series [1] came out at 140 µM; in series [5], 145 µM. In series [2], the CC50 at 48 h worked out at 41.5 µM. In addition, in series [3], the CC50 at 24 h is 95.6 µM.
Regarding `N#Cc1cnc(-c2ccccc2)cc1-c1ccccc1`, the 50% effective concentration (EC50) in the series with Influenza A virus came to 45.1 µM. Also, the selectivity ratio in series [4] worked out at 2.3. Further, the 50% inhibitory concentration (IC50) in series [1] was 116 µM. Also, in series [2], the 50% cytotoxic concentration (CC50) at 48 h worked out at 105 µM. Further, the CC50 at 24 h in series [3] is greater than 250 µM.
In the case of `Cc1cccc(NC(=O)CSc2nc(-c3ccccc3)cc(-c3ccccc3)c2C#N)c1`, the EC50 in the series on Influenza A virus came to 9.2 µM; in series [6] it was 86.6 µM. The selectivity ratio in series [4] is greater than 27.2. The IC50 in series [1] turned out to be 175 µM; in series [5], 35.2 µM. Moreover, the CC50 at 48 h in series [2] was greater than 250 µM. In series [7], the “Ratio IC50/EC50” value is on record as 19. The CC50 at 24 h in series [3] was greater than 250 µM.
